In ChEMBL document CHEMBL3588754, “Parallel Synthesis of Hexahydrodiimidazodiazepines Heterocyclic Peptidomimetics and Their in Vitro and in Vivo Activities at μ (MOR), δ (DOR), and κ (KOR) Opioid Receptors” (J Med Chem, 2015):

Columns and labels:
[1] = target: Mu-type opioid receptor (Rattus norvegicus, UniProt P33535); assay: Displacement of [3H]DAMGO from mu opioid receptor in rat cortices by competition binding assay
Outline: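 Rat cortex membranes were prepared in 50 mM Tris pH 7.4, preincubated at 37 °C for 30 min, and resuspended with 2 mg/mL bovine serum. Assay used 2 nM [3H]DAMGO. Binding was stopped by filtration through BSA-soaked GF/B filters, followed by scintillation counting. IC50 was converted to Ki. Values are mean ± SD of two experiments, each in duplicate.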

[2] = target: Kappa-type opioid receptor (Cavia porcellus, UniProt P41144); assay: Displacement of [3H]U69593 from kappa opioid receptor in guinea pig cortices and cerebella by competition binding assay
Outline: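 Guinea pig cortex and cerebellum membranes were prepared in 50 mM Tris pH 7.4 with 10 mM MgCl2. Assay used 2 nM [3H]U69,593, incubated 2 h at 25 °C. Unlabeled U50,488 defined nonspecific binding. Filtration was through GF/B filters, with scintillation counting. Ki is mean ± SD of two experiments, each in duplicate.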

[3] = target: Delta-type opioid receptor (Rattus norvegicus, UniProt P33533); assay: Displacement of [3H]DPDPE from delta opioid receptor in rat cortices by competition binding assay
Outline: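 Rat cortex membranes were prepared in 50 mM Tris pH 7.4 with 10 mM MgCl2 and 200 μM PMSF. Assay used 2 nM [3H]DPDPE, incubated 2.5 h at 25 °C. Unlabeled DPDPE defined nonspecific binding. Filtration was through BSA-soaked GF/B filters, with scintillation counting. Ki is mean ± SD of two experiments, each in duplicate.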

[4] = target: Delta-type opioid receptor (Homo sapiens, UniProt P41143); assay: Agonist activity at delta opioid receptor (unknown origin) expressed in CHO-K1 cells assessed as inhibition of forskolin-induced cAMP accumulation by FRET assay; type: functional, cell-based
Outline: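 CHO cells stably expressing DOR, plated at 20 000 cells/well (figure legend: 100 000). Exposed to test agent with 4 μM forskolin (legend: 1 μM) in 1× PBS with 1 mM […] for 30 min at rt. HTRF cAMP read-out with europium cryptate and d2 in lysis buffer for 1 h. EC50 ± SEM from three experiments, two replicates each.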

[5] = tested on: Mus musculus; assay: Antinociceptive effect in icv dosed C57BL/6 mouse assessed as tail withdrawal latency measured up to 2 hrs by 55 degC Warm water tail withdrawal assay; type: functional
[6] = tested on: Mus musculus; assay: Antinociceptive effect in ip dosed C57BL/6 mouse assessed as tail withdrawal latency measured up to 2 hrs by 55 degC Warm water tail withdrawal assay; type: functional; settings: C57BL/6, Tail
[7] = tested on: Mus musculus; assay: Antinociceptive effect in po dosed C57BL/6 mouse assessed as tail withdrawal latency measured up to 2 hrs by 55 degC Warm water tail withdrawal assay; type: functional; settings: C57BL/6, Tail
[8] = species on record: Mus musculus; assay: Ratio of ED50 for antinociceptive effect in C57BL/6 mouse by 55 degC Warm water tail withdrawal assay to ED50 for analgesic activity in C57BL/6 mouse by acetic acid writhing assay; type: functional
Outline: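 Index from ip ED50 values in adult male C57BL/6J mice given ip doses in 1:1:8 ethanol/Tween-80/saline (n = 8/dose). Tail-withdrawal: 55 °C water, read at 30 min, % antinociception against baseline with a 15 s cutoff. Writhing: 0.9% acetic acid ip 25 min post-dose, writhes counted over 15 min, compared with vehicle. ED50 from regression; ratio is tail-withdrawal/writhing.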

Oc1ccc(C[C@H]2CN3C(=CC4=NC[C@H](Cc5ccccc5)N4C[C@@H]3Cc3ccc(O)cc3)N2)cc1
Ki [1]: 1180 nM
Ki [2]: 4140 nM
Ki [3]: 338 nM

CC(C)C[C@H]1CN2C(=CC3=NC[C@H](Cc4ccccc4)N3C[C@@H]2Cc2ccc(O)cc2)N1
Ki [1]: 1330 nM
Ki [2]: 3440 nM
Ki [3]: 57 nM
EC50 [4]: 6360 nM

CC(C)C[C@H]1CN2C(=CC3=NC[C@H](C(C)C)N3C[C@@H]2Cc2ccc(O)cc2)N1
Ki [1]: 1190 nM
Ki [2]: 209 nM
Ki [3]: 215 nM

Oc1ccc(C[C@H]2CN3C(=CC4=NC[C@H](Cc5ccc(O)cc5)N4C[C@@H]3Cc3ccc(O)cc3)N2)cc1
Ki [1]: 552 nM
Ki [2]: 3760 nM
Ki [3]: 316 nM

Oc1ccc(C[C@H]2CN3C(=CC4=NC[C@H](Cc5ccccc5)N4C[C@@H]3Cc3ccccc3)N2)cc1
Ki [1]: 566 nM
Ki [2]: 8390 nM
Ki [3]: 2090 nM

CN1CC[C@]23c4c5ccc(O)c4O[C@H]2[C@@H](O)C=C[C@H]3[C@H]1C5 [MORPHINE]
Activity [5]: Dose-dependent effect
ED50 [6]: 3.91 mg/kg
ED50 [7]: 2.07 mg/kg
Ratio ED50 [8]: 2.23

Oc1ccc(C[C@H]2CN3C(=CC4=NC[C@H](Cc5ccc(O)cc5)N4C[C@@H]3Cc3ccccc3)N2CCc2ccccc2)cc1
Ki [1]: 393 nM
Ki [2]: 767 nM
Ki [3]: 50 nM

Oc1ccc(C[C@H]2CN3C(=CC4=NC[C@H](Cc5ccc(O)cc5)N4C[C@@H]3Cc3ccc(O)cc3)N2CCc2ccccc2)cc1
Ki [1]: 246 nM
Ki [2]: 1550 nM
Ki [3]: 392 nM
